≈ marks a conversion by molar mass, not a printed value. Calls of active or inactive are those of the source.
Tests used:
[1] = tested on: Toxicodendron vernicifluum; assay: Inhibition of cytoplasmic extract of recombinant Rhus vernificera laccase-mediated ABTS oxidation at 0.5 times MIC after 2 hrs
Summary of the method: (§1)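 Yeasts grown 72 h at 30°C in asparagine medium with glucose, then 36 h without glucose. Intact cells were used at 1 x 10^8/ml in PBS ± voriconazole. Alternatively, bead-beaten cytoplasmic extracts in 0.1 M Na2HPO4 with protease inhibitor were used. ABTS 1 mM final, 30°C for 2 h; cells removed and A420 read against a no-ABTS baseline. Rhus laccase (1 U/ml) served as positive control. Run twice.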

[2] = tested on: Cryptococcus neoformans; assay: Antifungal activity against Cryptococcus neoformans ATCC 24067 after 72 hrs by NCCLS M27A method; type: functional; settings: ATCC 24067, 72 h
[3] = tested on: Toxicodendron vernicifluum; assay: Inhibition of recombinant Rhus vernificera laccase-mediated ABTS oxidation measured as inhibition activity with respect to decrease in enzyme concentration from 1 to 0.001 U/mL at 1 ug/ml
Summary of the method: (§2)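 Commercial Rhus vernificera laccase incubated with voriconazole, varying concentrations of either enzyme or drug, in PBS. ABTS 1 mM final, 30°C for 2 h, with absorbance read at 420 nm.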

[4] = tested on: Toxicodendron vernicifluum; assay: Inhibition of Rhus vernificera recombinant laccase-mediated ABTS oxidation; summary of the method: as §2
[5] = tested on: Cryptococcus neoformans; assay: Inhibition of melanin formation in Cryptococcus neoformans ATCC 24067 at 0.5 times MIC coincubated with L-dopa for 7 days by dry-weight measurement; type: functional; parameters: scale not given: the % may be the effect or the level left
Summary of the method: (§3)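 5 x 10^4 yeasts grown in 50 ml minimal medium + 1 mM L-dopa ± drug (0.25 or 0.5 MIC) at 30°C, 150 rpm, for 7 days. Melanin "ghosts" were isolated by cell-wall lysing enzymes (10 mg/ml, overnight 30°C), proteinase K (1 mg/ml, SDS buffer pH 7.8, 37°C overnight) and boiling 6 M HCl for 1 h. They were then lyophilized and weighed.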

[6] = tested on: Cryptococcus neoformans; assay: Reduction in LAC1 gene expression in Cryptococcus neoformans ATCC 24067 at 0.25 to 0.5 times MIC after 7 days by qRT-PCR relative to control; type: functional; parameters: scale not given: the % may be the effect or the level left
Summary of the method: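 Cells grown 7 days at 30°C on foil-covered minimal-medium agar + 1 mM L-dopa ± drug (0.25 or 0.5 MIC). Total RNA was DNase-treated and reverse transcribed, then LAC1 was measured by real-time PCR (40 cycles, 55°C annealing) with melting curve. Expression was normalized to ACT1 using the threshold-cycle method.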

[7] = tested on: Cryptococcus neoformans; assay: Increase in phagocytosis of Cryptococcus neoformans ATCC 24067 by mouse J774.16 cells at 0.25 to 0.5 times MIC; type: functional, organism-based
Summary of the method: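 Yeasts (5 x 10^4 in 25 ml minimal medium + 1 mM L-dopa, 0.25 or 0.5 MIC drug, 30°C, 150 rpm) sampled on days 3, 5 and 7. They were PBS-washed and added 1:1 to J774.16 macrophages with 10 µg/ml mAb 18B7 for 2 h at 37°C. Monolayers were washed, methanol-fixed and Giemsa-stained. Index is internalized yeasts per macrophage, from 3 wells × 3 fields (~100 macrophages each) at x400.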

[8] = tested on: Cryptococcus neoformans; assay: Antifungal activity against Cryptococcus neoformans ATCC 24067 assessed as effect on growth rate at 0.25 to 0.5 times MIC; type: functional, organism-based
Summary of the method: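 C. neoformans 24067 grown at 30°C in minimal medium with L-dopa, with drug at several sub-MIC levels up to 0.5 MIC. Inoculum was 5 x 10^4 cells in 50 ml per concentration, with growth followed over time.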

[9] = tested on: Cryptococcus neoformans; assay: Inhibition of melanin formation in Cryptococcus neoformans ATCC 24067 at 0.25 times MIC coincubated with L-dopa for 7 days by dry-weight measurement; type: functional; parameters: scale not given: the % may be the effect or the level left; summary of the method: as §3
[10] = tested on: Cryptococcus neoformans; assay: Inhibition of intact recombinant Cryptococcus neoformans ATCC 24067 laccase-mediated ABTS oxidation at 0.5 times MIC after 2 hrs; summary of the method: as §1
[11] = tested on: Cryptococcus neoformans; assay: Inhibition of melanin formation in Cryptococcus neoformans ATCC 24067 at =<0.5 times MIC after 10 days by plating assay; type: functional, organism-based
Summary of the method: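 Strain 24067 yeast grown on minimal-medium agar plates containing 1 mM L-dopa, with or without drug, 10 days at 30°C. Read-out was visual dark pigmentation of colonies and of surrounding agar from secreted laccase. Plates run in triplicate, experiment performed twice.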

SMILES | MIC [2] | Activity [5] | Activity [6] | Activity [9] | also measured
C[C@@H](c1ncncc1F)[C@](O)(Cn1cncn1)c1ccc(F)cc1F [VORICONAZOLE] | 0.015 µg/mL (≈ 0.0429 µM) | 94.5% | 40% | 82.1% | Activity [1]: Active; Activity [3]: Active; Activity [4]: Dose-dependent effect; Activity [7]: Active; Activity [8]: inactive; Activity [10]: Active
C[C@@H]1[C@H](O)[C@@H](C)/C=C/C=C/C=C/C=C/C=C/C=C/C=C/[C@H](O[C@@H]2O[C@H](C)[C@@H](O)[C@H](N)[C@@H]2O)C[C@@H]2O[C@](O)(C[C@@H](O)C[C@@H](O)[C@H](O)CC[C@@H](O)C[C@@H](O)CC(=O)O[C@H]1C)C[C@H](O)[C@H]2C(=O)O [AMPHOTERICIN B] | 0.125 µg/mL (≈ 0.135 µM) |  |  |  | Activity [11]: inactive
CCC(C)n1ncn(-c2ccc(N3CCN(c4ccc(OCC5COC(Cn6cncn6)(c6ccc(Cl)cc6Cl)O5)cc4)CC3)cc2)c1=O (stereo not drawn) [ITRACONAZOLE] | < 0.625 µg/mL |  |  |  | 
OC(Cn1cncn1)(Cn1cncn1)c1ccc(F)cc1F [FLUCONAZOLE] | 1 µg/mL (≈ 3.27 µM) | 17.3% | inactive | 2.7% | 
CC[C@H](C)C[C@H](C)CCCCCCCCC(=O)N[C@H]1C[C@@H](O)[C@@H](NCCN)NC(=O)[C@@H]2[C@@H](O)CCN2C(=O)[C@H]([C@H](O)CCN)NC(=O)[C@H]([C@H](O)[C@@H](O)c2ccc(O)cc2)NC(=O)[C@@H]2C[C@@H](O)CN2C(=O)[C@H]([C@@H](C)O)NC1=O [CASPOFUNGIN] | 8 µg/mL (≈ 7.32 µM) |  |  |  | 

— ChEMBL document CHEMBL1152458, “Voriconazole inhibits melanization in Cryptococcus neoformans” (2007)
